# Results: ChEMBL document CHEMBL1157586 (Bioorg Med Chem, 2010)
# How the values were obtained:
# [1] = biological target: Insulin-like growth factor 1 receptor (Homo sapiens, UniProt P08069); assay: Inhibition of IGF1R by scintillation proximity assay
# [2] = biological target: Inhibitor of nuclear factor kappa-B kinase subunit beta (Homo sapiens, UniProt O14920); assay: Inhibition of IKK2 by scintillation proximity assay
# [3] = biological target: Tyrosine-protein kinase JAK2 (Homo sapiens, UniProt O60674); assay: Inhibition of JAK2 by scintillation proximity assay
# [4] = biological target: MAP kinase-activated protein kinase 2 (Homo sapiens, UniProt P49137); assay: Inhibition of MAPKAPK2 by scintillation proximity assay
# Chain of MAP kinase-activated protein kinase 2 (P49137 whole entry): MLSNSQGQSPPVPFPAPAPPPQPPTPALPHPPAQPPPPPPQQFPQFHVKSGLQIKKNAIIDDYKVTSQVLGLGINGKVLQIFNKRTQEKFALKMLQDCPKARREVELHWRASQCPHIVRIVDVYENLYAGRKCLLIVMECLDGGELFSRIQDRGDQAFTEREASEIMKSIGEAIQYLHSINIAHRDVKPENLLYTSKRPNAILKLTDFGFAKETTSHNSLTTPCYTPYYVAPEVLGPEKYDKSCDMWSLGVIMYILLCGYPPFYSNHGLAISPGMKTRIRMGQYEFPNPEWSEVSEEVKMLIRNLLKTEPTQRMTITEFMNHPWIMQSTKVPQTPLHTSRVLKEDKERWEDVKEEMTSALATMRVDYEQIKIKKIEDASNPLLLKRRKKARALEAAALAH
# [5] = biological target: Serine/threonine-protein kinase Nek6 (Homo sapiens, UniProt Q9HC98); assay: Inhibition of NEK6 by scintillation proximity assay
# [6] = biological target: Serine/threonine-protein kinase PAK 4 (Homo sapiens, UniProt O96013); assay: Inhibition of PAK4 by scintillation proximity assay
# [7] = biological target: cAMP-dependent protein kinase catalytic subunit alpha (Homo sapiens, UniProt P17612); assay: Inhibition of PKAalpha by scintillation proximity assay
# [8] = biological target: Protein kinase C alpha type (Homo sapiens, UniProt P17252); assay: Inhibition of PKCalpha by scintillation proximity assay
# [9] = biological target: Serine/threonine-protein kinase PLK1 (Homo sapiens, UniProt P53350); assay: Inhibition of PLK1
# Chain of Serine/threonine-protein kinase PLK1 (P53350 whole entry): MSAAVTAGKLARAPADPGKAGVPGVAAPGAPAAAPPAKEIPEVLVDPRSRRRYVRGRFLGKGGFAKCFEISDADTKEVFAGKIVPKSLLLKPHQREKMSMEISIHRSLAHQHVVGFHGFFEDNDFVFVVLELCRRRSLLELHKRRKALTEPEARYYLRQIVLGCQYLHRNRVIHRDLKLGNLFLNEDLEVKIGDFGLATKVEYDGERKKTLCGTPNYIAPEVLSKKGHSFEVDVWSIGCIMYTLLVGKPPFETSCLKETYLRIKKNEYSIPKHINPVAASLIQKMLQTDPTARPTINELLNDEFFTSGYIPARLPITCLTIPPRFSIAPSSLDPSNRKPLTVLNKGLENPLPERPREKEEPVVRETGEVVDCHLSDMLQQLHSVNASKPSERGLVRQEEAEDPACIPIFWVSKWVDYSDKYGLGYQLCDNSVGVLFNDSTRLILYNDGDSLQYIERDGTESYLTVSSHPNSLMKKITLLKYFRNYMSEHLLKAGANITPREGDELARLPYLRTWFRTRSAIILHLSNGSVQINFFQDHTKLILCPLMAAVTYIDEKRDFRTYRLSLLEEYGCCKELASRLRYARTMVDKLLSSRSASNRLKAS
# [10] = biological target: Mitogen-activated protein kinase 14 (Homo sapiens, UniProt Q16539); assay: Inhibition of p38alpha
# Chain of Mitogen-activated protein kinase 14 (Q16539 whole entry): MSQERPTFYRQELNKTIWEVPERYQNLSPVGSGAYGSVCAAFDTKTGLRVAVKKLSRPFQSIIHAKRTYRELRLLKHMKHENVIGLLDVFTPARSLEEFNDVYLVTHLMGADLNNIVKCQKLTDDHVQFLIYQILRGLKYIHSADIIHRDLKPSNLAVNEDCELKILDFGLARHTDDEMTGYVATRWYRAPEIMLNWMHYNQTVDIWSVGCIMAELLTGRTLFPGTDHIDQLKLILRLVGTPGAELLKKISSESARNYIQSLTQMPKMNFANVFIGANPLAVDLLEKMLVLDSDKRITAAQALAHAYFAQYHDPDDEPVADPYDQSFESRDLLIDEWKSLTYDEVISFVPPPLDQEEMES
# [11] = biological target: High affinity nerve growth factor receptor (Homo sapiens, UniProt P04629); assay: Inhibition of TRKA
# [12] = biological target: Vascular endothelial growth factor receptor 3 (Homo sapiens, UniProt P35916); assay: Inhibition of VEGFR3 by scintillation proximity assay
# [13] = Solubility in 5% dextrose solution; format: physicochemical
# [14] = Solubility at pH 7; format: physicochemical; details: buffer
# [15] = biological target: CYP3A4 (Homo sapiens, UniProt P08684); assay: Inhibition of human CYP3A4 assessed as residual activity at 10 uM; format: ADME; details: read-out: Activity
# [16] = Cmax in nu/nu mouse at 10 mg/kg, iv; format: ADME, organism-based; design: dose 10 mg/kg, route intravenous; details: in vivo
# Procedure, shortened: (§1)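 Healthy nude mice given 10 mg/kg iv as the hydrochloride salt in 5% dextrose solution. Six mice in total, three per leg (iv and oral). Saphenous-vein blood taken predose and at 0.083, 0.5, 1, 6 and 24 h after iv dosing. Plasma separated by centrifugation (10,000g, 3 min, 4 °C) and stored at -80 °C until analysis.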
# [17] = AUC in nu/nu mouse at 10 mg/kg, iv; format: ADME, organism-based; design: dose 10 mg/kg, route intravenous; details: plasma; procedure, shortened: as §1
# [18] = Clearance in nu/nu mouse at 10 mg/kg, iv; format: ADME, organism-based; design: dose 10 mg/kg, route intravenous; details: in vivo; procedure, shortened: as §1
# [19] = Half life in nu/nu mouse at 10 mg/kg, iv; format: ADME, organism-based; design: dose 10 mg/kg, route intravenous; details: in vivo; procedure, shortened: as §1
# [20] = Volume of distribution at steady state in nu/nu mouse at 10 mg/kg, iv; format: ADME, organism-based; design: dose 10 mg/kg, route intravenous; details: in vivo, read-out: Vdss
# Procedure, shortened: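 Healthy nude mice received a single 10 mg/kg iv dose as the hydrochloride salt in 5% dextrose; six mice were used in total across the iv and oral legs. Saphenous-vein blood was drawn predose and at 0.083, 0.5, 1, 6 and 24 h. Samples were spun at 10,000g for 3 min at 4 °C, and plasma was stored at −80 °C until analysis.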
# [21] = test system: Mus musculus; assay: Toxicity in BALB/c nu/nu mouse assessed as body weight reduction at 10 to 30 mg/kg, iv QD for 10 consecutive days measured post last dose; format: organism-based; design: dose 10-30 mg/kg, route intravenous; scale not given: the % may be the effect or the level left; details: in vivo
# Procedure, shortened: (§2)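 Tumour-bearing nude mice were dosed iv once daily for 10 consecutive days, with compound dissolved in 5% dextrose; vehicle-treated mice served as controls. Doses were 10, 20 and 30 mg/kg in the A2780 model (starting day 8), and 10 and 20 mg/kg in the HCT-116 and BX-PC3 models. Body weight change was compared with controls, and gross autopsy was performed.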
# [22] = test system: Mus musculus; assay: Toxicity in BALB/c nu/nu mouse at 10 to 30 mg/kg, iv QD for 10 consecutive days measured post last dose; format: organism-based; design: dose 10-30 mg/kg, route intravenous; details: in vivo; procedure, shortened: as §2
# [23] = Plasma protein binding in human by HPLC analysis; format: ADME, cell-free; details: read-out: PPB (converted)
# [24] = biological target: Cyclin-dependent kinase 5/CDK5 activator 1 (Homo sapiens, UniProt Q00535); assay: Inhibition of CDK5/p25 by scintillation proximity assay; format: protein-complex assay
# [25] = biological target: Cyclin-dependent kinase 7/ cyclin H (Homo sapiens, UniProt P50613); assay: Inhibition of CDK7/cyclin H by scintillation proximity assay; format: protein-complex assay
# [26] = biological target: Cyclin-dependent kinase 1/cyclin B1 (Homo sapiens, UniProt P06493); assay: Inhibition of CDK1/cyclin B; format: protein-complex assay
# [27] = biological target: Cyclin-dependent kinase 4/cyclin D1 (Homo sapiens, UniProt P11802); assay: Inhibition of CDK4/cyclin D1 by scintillation proximity assay; format: protein-complex assay
# [28] = biological target: Glycogen synthase kinase-3 beta (Homo sapiens, UniProt P49841); assay: Inhibition of GSK3-beta by scintillation proximity assay
# Chain of Glycogen synthase kinase-3 beta (P49841 whole entry): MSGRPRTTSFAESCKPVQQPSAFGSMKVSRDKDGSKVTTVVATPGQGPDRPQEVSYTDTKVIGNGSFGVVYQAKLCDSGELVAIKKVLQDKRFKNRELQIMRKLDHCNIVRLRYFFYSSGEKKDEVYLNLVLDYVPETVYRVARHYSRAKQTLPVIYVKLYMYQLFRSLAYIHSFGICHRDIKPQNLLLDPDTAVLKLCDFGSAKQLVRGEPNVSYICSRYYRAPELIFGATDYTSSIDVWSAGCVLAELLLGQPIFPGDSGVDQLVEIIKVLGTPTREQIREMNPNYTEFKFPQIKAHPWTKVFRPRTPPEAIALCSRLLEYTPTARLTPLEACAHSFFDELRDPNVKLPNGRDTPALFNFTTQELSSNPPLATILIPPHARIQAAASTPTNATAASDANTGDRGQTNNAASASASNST
# [29] = biological target: RAC-alpha serine/threonine-protein kinase (Homo sapiens, UniProt P31749); assay: Inhibition of AKT1
# Chain of RAC-alpha serine/threonine-protein kinase (P31749 whole entry): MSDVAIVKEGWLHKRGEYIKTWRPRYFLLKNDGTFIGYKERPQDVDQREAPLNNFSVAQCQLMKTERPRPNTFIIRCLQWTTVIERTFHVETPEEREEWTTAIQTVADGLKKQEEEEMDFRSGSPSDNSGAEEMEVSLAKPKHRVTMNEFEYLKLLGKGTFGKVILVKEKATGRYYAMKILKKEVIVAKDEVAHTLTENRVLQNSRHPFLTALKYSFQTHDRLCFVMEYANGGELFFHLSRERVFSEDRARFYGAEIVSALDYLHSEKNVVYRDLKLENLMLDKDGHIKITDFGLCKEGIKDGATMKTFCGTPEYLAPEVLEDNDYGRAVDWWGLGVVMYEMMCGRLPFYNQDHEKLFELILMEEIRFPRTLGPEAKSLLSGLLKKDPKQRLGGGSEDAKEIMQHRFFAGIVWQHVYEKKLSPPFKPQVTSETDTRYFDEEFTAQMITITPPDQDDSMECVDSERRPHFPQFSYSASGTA
# [30] = biological target: ALK tyrosine kinase receptor (Homo sapiens, UniProt Q9UM73); assay: Inhibition of ALK by scintillation proximity assay
# Chain of ALK tyrosine kinase receptor (Q9UM73 whole entry): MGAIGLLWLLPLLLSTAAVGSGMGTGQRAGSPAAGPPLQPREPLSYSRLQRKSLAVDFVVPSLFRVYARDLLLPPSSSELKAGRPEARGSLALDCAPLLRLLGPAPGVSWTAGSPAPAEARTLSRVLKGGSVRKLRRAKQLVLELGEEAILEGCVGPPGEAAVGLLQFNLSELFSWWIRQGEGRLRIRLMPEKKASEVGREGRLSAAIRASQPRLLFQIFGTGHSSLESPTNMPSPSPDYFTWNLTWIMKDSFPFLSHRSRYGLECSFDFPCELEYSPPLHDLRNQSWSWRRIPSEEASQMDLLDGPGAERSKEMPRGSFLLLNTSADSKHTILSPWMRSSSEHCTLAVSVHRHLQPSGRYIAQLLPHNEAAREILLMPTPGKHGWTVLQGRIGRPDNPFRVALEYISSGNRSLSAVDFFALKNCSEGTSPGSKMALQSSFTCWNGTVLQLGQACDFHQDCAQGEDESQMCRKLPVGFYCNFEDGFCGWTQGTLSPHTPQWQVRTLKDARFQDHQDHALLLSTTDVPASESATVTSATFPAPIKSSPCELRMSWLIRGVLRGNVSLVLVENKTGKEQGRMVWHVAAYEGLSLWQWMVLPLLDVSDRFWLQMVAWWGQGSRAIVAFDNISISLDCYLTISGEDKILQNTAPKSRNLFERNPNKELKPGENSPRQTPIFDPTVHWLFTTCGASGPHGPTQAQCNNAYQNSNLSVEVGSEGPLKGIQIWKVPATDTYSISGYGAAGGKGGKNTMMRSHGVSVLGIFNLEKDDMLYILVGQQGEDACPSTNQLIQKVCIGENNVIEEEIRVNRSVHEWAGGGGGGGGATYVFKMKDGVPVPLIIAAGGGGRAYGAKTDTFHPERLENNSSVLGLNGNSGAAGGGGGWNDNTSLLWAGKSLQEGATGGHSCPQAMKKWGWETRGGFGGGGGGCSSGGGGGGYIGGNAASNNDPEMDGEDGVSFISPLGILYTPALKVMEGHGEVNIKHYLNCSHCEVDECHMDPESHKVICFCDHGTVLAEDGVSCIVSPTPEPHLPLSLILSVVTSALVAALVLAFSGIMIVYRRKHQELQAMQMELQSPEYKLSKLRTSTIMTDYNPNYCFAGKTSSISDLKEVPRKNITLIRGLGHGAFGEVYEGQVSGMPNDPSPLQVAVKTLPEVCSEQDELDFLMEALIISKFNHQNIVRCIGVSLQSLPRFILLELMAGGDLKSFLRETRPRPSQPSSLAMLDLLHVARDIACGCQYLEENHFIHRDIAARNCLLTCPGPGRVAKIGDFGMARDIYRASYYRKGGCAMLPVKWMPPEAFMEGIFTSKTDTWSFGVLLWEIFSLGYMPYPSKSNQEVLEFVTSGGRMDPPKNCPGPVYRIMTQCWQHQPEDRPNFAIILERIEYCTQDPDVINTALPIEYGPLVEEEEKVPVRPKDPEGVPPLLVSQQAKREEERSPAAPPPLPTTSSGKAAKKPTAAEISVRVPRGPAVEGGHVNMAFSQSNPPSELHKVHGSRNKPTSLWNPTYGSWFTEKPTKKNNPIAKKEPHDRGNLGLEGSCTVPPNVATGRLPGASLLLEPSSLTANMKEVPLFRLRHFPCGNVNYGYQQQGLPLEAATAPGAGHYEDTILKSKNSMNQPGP
# [31] = biological target: Aurora kinase A (Homo sapiens, UniProt O14965); assay: Inhibition of Aurora A by scintillation proximity assay
# [32] = biological target: Aurora kinase B (Homo sapiens, UniProt Q96GD4); assay: Inhibition of Aurora B by scintillation proximity assay
# [33] = biological target: Cell division cycle 7-related protein kinase (Homo sapiens, UniProt O00311); assay: Inhibition of CDC7 by scintillation proximity assay
# [34] = biological target: Serine/threonine-protein kinase Chk1 (Homo sapiens, UniProt O14757); assay: Inhibition of CHK1 by scintillation proximity assay
# Chain of Serine/threonine-protein kinase Chk1 (O14757 whole entry): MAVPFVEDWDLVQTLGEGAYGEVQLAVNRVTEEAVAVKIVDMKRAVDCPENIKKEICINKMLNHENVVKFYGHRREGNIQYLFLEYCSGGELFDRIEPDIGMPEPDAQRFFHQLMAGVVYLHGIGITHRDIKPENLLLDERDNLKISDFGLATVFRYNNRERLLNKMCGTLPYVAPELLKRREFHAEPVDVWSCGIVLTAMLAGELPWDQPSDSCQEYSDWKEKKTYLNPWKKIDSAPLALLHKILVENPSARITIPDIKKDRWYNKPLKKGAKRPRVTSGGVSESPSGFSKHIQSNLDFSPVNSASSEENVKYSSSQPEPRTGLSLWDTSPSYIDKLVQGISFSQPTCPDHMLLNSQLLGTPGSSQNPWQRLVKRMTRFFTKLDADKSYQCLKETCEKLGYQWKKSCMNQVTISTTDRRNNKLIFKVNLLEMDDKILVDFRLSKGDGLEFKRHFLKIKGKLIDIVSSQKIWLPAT
# [35] = biological target: Fibroblast growth factor receptor 1 (Homo sapiens, UniProt P11362); assay: Inhibition of FGFR1 by scintillation proximity assay
# [36] = biological target: Receptor-type tyrosine-protein kinase FLT3 (Homo sapiens, UniProt P36888); assay: Inhibition of FLT3 by scintillation proximity assay
# [37] = biological target: Insulin receptor (Homo sapiens, UniProt P06213); assay: Inhibition of IR by scintillation proximity assay
# [38] = biological target: Mast/stem cell growth factor receptor Kit (Homo sapiens, UniProt P10721); assay: Inhibition of cKit by scintillation proximity assay
# [39] = Inhibition of NIM by scintillation proximity assay
# [40] = Inhibition of PDGFR by scintillation proximity assay
# [41] = biological target: Serine/threonine-protein kinase PLK2 (Homo sapiens, UniProt Q9NYY3); assay: Inhibition of PLK2 by scintillation proximity assay
# [42] = biological target: Proto-oncogene tyrosine-protein kinase receptor Ret (Homo sapiens, UniProt P07949); assay: Inhibition of RET by scintillation proximity assay
# [43] = Inhibition of STK2 by scintillation proximity assay
# [44] = Inhibition of SULU1 by scintillation proximity assay
# [45] = biological target: Vascular endothelial growth factor receptor 2 (Homo sapiens, UniProt P35968); assay: Inhibition of VEGFR2 by scintillation proximity assay
# [46] = test system: A2780; assay: Cell cycle arrest in human A2780 cells assessed as accumulation at G0/G1 phase at 3 uM after 24 hrs by FACS analysis; format: functional
# Procedure, shortened: (§3)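 A2780 cells (ECACC) seeded at 25000 cells/cm² in RPMI 1640, pH 7.4, with 10% FBS, 2 mM L-glutamine and penicillin–streptomycin, at 37 °C in 5% CO₂. After 24 h, treated for 24 h at 1 and 3 µM. Floating and trypsinised adherent cells pooled, PBS-washed, and DNA content analysed by flow cytometry.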
# [47] = test system: A2780; assay: Cell cycle arrest in human A2780 cells assessed as accumulation at S phase at 3 uM after 24 hrs by FACS analysis; format: functional; procedure, shortened: as §3
# [48] = test system: A2780; assay: Cell cycle arrest in human A2780 cells assessed as accumulation at G2/M phase at 3 uM after 24 hrs by FACS analysis; format: functional; procedure, shortened: as §3
# [49] = test system: A2780; assay: Inhibition of cellular DNA synthesis in human A2780 cells assessed as BrdU incorporation into nuclear DNA at 3 uM after 24 hrs by Hoechst 33342 staining-based microscopic analysis; format: functional; design: scale not given: the % may be the effect or the level left
# Procedure, shortened: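 A2780 human ovarian adenocarcinoma cells were seeded at 25000 cells/cm² in RPMI 1640 pH 7.4 with 10% FBS, 2 mM L-glutamine and penicillin–streptomycin. They were kept at 37 °C in 5% CO₂. After 24 h they were exposed to compound for 24 h. Floating and adherent cells were harvested with trypsin/EDTA, washed in PBS, and split for flow cytometry, immunoblot and BrdU incorporation.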
# [50] = biological target: Cyclin-dependent kinase 2/cyclin A (Homo sapiens, UniProt P24941); assay: Inhibition of human CDK2/cyclin A expressed in Escherichia coli BL21 by scintillation proximity assay
# [51] = biological target: Cyclin-dependent kinase 2/cyclin E1 (Homo sapiens, UniProt P24941); assay: Inhibition of CDK2/cyclin E by scintillation proximity assay; format: protein-complex assay
# [52] = biological target: Tyrosine-protein kinase ABL1 (Homo sapiens, UniProt P00519); assay: Inhibition of c-ABL by scintillation proximity assay
# [53] = Inhibition of CK2 by scintillation proximity assay
# [54] = biological target: Mitogen-activated protein kinase 1 (Homo sapiens, UniProt P28482); assay: Inhibition of ERK2
# [55] = biological target: Hepatocyte growth factor receptor (Homo sapiens, UniProt P08581)
# [56] = test system: A2780; assay: Antiproliferative activity against human A2780 cells after 72 hrs by CellTiter-Glo luminescence assay; details: A2780, 72 h
compound,measurement,setting,value
CC(C)CC(=O)Nc1[nH]nc2c1CN(C(=O)C1CCN(C)CC1)C2(C)C [PHA-793887],IC50,[1],> 10 µM
same,IC50,[2],> 10 µM
same,IC50,[3],> 10 µM
same,IC50,[4],> 10 µM
same,IC50,[5],> 10 µM
same,IC50,[6],> 10 µM
same,IC50,[7],> 10 µM
same,IC50,[8],> 10 µM
same,IC50,[9],> 10 µM
same,IC50,[10],> 10 µM
same,IC50,[11],> 10 µM
same,IC50,[12],> 10 µM
same,solubility,[13],10000 µg/mL
same,solubility,[14],> 225 µM
same,activity at 10 µM,[15],91%
same,Cmax,[16],36.5 µM
same,AUC,[17],19.2 µM·h
same,clearance,[18],23.9 mL/min/kg
same,half-life,[19],4.1 h
same,Vd,[20],1.36 L/kg
same,Activity,[21],< 10%
same,Activity,[22],Non-toxic
same,fraction unbound,[23],0.46
same,IC50,[24],0.005 µM
same,IC50,[25],0.01 µM
same,IC50,[26],0.06 µM
same,IC50,[27],0.062 µM
same,IC50,[28],0.079 µM
same,IC50,[29],> 10 µM
same,IC50,[30],> 10 µM
same,IC50,[31],> 10 µM
same,IC50,[32],> 10 µM
same,IC50,[33],> 10 µM
same,IC50,[34],> 10 µM
same,IC50,[35],> 10 µM
same,IC50,[36],> 10 µM
CC(C)(C)C(=O)N1Cc2c(NC(=O)c3cc(F)cc(F)c3)n[nH]c2C1(C)C,IC50,[1],> 10 µM
same,IC50,[2],> 10 µM
same,IC50,[37],> 10 µM
same,IC50,[3],> 10 µM
same,IC50,[38],> 10 µM
same,IC50,[4],> 10 µM
same,IC50,[5],> 10 µM
same,IC50,[39],> 10 µM
same,IC50,[6],> 10 µM
same,IC50,[40],> 10 µM
same,IC50,[7],> 10 µM
same,IC50,[8],> 10 µM
same,IC50,[9],> 10 µM
same,IC50,[41],> 10 µM
same,IC50,[10],> 10 µM
same,IC50,[42],> 10 µM
same,IC50,[43],> 10 µM
same,IC50,[44],> 10 µM
same,IC50,[45],> 10 µM
same,IC50,[12],> 10 µM
same,solubility,[13],3400 µg/mL
same,solubility,[14],186 µM
same,Activity,[46],22%
same,Activity,[47],-52%
same,Activity,[48],26%
same,Activity,[49],-96%
same,IC50,[50],0.06 µM
same,IC50,[51],0.09 µM
same,IC50,[24],0.14 µM
same,IC50,[26],0.45 µM
same,IC50,[28],3.63 µM
same,IC50,[52],> 10 µM
same,IC50,[29],> 10 µM
same,IC50,[30],> 10 µM
same,IC50,[31],> 10 µM
same,IC50,[32],> 10 µM
same,IC50,[33],> 10 µM
same,IC50,[34],> 10 µM
same,IC50,[53],> 10 µM
same,IC50,[54],> 10 µM
same,IC50,[35],> 10 µM
same,IC50,[36],> 10 µM
same,IC50,[55],> 10 µM
same,IC50,[56],0.31 µM
